Laboratory results taken from PubChem BioAssay AID1885 (Broad Institute, 2009).
Screen size: about 300,000 compounds; about 4,400 (1.5%) were called active.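 Rule for the calls: active = mean inhibition across valid replicates above about 55% (limit read from the data); inconclusive = mean below that limit but half or more replicates reach it; inactive = mean below it, under half of replicates reach it.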 Shown is part of a subset that was picked to be rich in actives.

Assay: inhibitors of intracellular T. cruzi growth, primary screen, luminescence, NIH3T3 host cells (AID 1885);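 note: signal also drops with host cell toxicity which is not excluded here; 0% = plate median of DMSO wells and 100% = zero luminescence signal; higher percent means less beta-gal luminescence so fewer parasites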
Settings: T. cruzi beta-gal in NIH3T3, luminescence, 90 h; active compounds read high; concentration not given here
In short: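 System: Mouse NIH/3T3 fibroblasts infected with β-gal-expressing T. cruzi Tulahuen C4 | Quantity: NIH/3T3 cells, 5,000 per well | Reagent: 5000 reporter trypomastigotes per well | Dosing: Compound pinned at 50 nL/well, DMSO | Schedule: 3 h host attachment, then at least 90 h co-culture | Detection: GalScreen luminescence, 60 min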

Row | Structure (SMILES) | inhibition
1 | CCOc1ccccc1N1CCN(C(=O)COc2ccc3c(C)cc(=O)oc3c2)CC1 | 24% (inactive)
2 | Cc1ccc(C(=O)NC(=S)NCc2cccnc2)cc1 | 14.1% (inactive)
3 | CCC(CC)c1nnc(NC(=O)C2=COCCO2)s1 | -5.48% (inactive)
4 | O=C(Nc1cccc(-c2nc3ncccc3o2)c1)c1ccco1 | 69.4% (active)
5 | COc1ccc(S(=O)(=O)N2CCOC23CCN(S(=O)(=O)c2ccc([N+](=O)[O-])cc2)CC3)cc1 | 61.5% (active)
6 | O=C(CCl)NNc1nc(-c2ccccc2)c2cc(Cl)ccc2n1 | 3.67% (inactive)
7 | O=C(Nc1ccc(F)c([N+](=O)[O-])c1)C1CC(=O)N(Cc2ccccc2)C1 (stereo unspecified) | 11.3% (inactive)
8 | CCOc1ccc(NC(=O)CCC(=O)N/N=C/c2ccc([N+](=O)[O-])s2)cc1 | 50.6% (inactive)
9 | COc1ccc(CNC(=O)CNC(=O)c2sc3ccccc3c2Cl)cc1OC | 13.1% (inactive)
10 | COC(=O)c1[nH]c2cccc(C)c2c1NC(=O)CN1CCCc2ccccc21 | 4.45% (inactive)
11 | COC(=O)c1cc(-c2cccs2)nc2ccccc12 | 5.51% (inactive)
12 | CC1(c2cccc([N+](=O)[O-])c2)CC(C)(C)N(C(=O)c2ccccc2)c2ccccc21 (stereo unspecified) | 37.9% (inactive)
13 | CCCCn1c(N)c(N2CCOCC2)c(=O)n(CC(=O)NCCc2ccccc2)c1=O | -20% (inactive)
14 | COc1ccc(OC)c(C(c2nnnn2C(C)(C)C)N2CCc3ccccc3C2)c1 (stereo unspecified) | 63.1% (active)
15 | CCCS(=O)(=O)N1CCN=C1SCc1cccc(F)c1 | 6.03% (inactive)
16 | COc1ccc(CN2CCCC(N3CCc4ccccc4C3)C2)c(O)c1 (stereo unspecified) | 22.8% (inactive)
17 | COc1cc(C2/C(=C(\O)c3ccc4c(c3)CC(C)O4)C(=O)C(=O)N2c2nnc(C)s2)cc(OC)c1OC (stereo unspecified) | -5.79% (inactive)
18 | CN(CC(=O)Nc1cccc(F)c1)C(=O)C1CC(=O)N(CCc2ccccc2)C1 (stereo unspecified) | -2.73% (inactive)
19 | Cc1cc(Nc2ccc(Br)cc2)nc2ccccc12 | 32.6% (inactive)
20 | COc1ccccc1N(CC(=O)N/N=C(\C)c1ccccc1O)S(=O)(=O)c1ccc(C)cc1 | 65.9% (active)
21 | O=C1CN(C(=O)COc2c(Cl)cccc2Cl)c2ccccc2N1 | -8.97% (inactive)
22 | Cc1ccc(OCCNC(=O)CCNS(=O)(=O)c2ccc(Br)cc2)cc1 | -1.12% (inactive)
23 | S=C(Nc1cccc(Br)c1)N1CCn2cccc2C1c1cccnc1 (stereo unspecified) | 72.8% (active)
24 | c1ccc2c(C[n+]3csc4ccccc43)cccc2c1 | 59.8% (active)

Row | Structure (SMILES) | inhibition
25 | COC(=O)C1=CN(Cc2ccc(OC)cc2)C=C(C(=O)OC)C1c1ccc(O)c(OC)c1 | 11.3% (inactive)
26 | O=c1[nH]c(N2CCOCC2)nc2ccccc12 | -3.83% (inactive)
27 | O=C(NCCC1=CCCCC1)c1ccc(Cl)c([N+](=O)[O-])c1 | -28% (inactive)
28 | CC(=O)Nc1ccc(NC(=O)COc2ncnc3ccccc23)cc1 | -17.1% (inactive)
29 | Cc1nnc(SCC(=O)N/N=C/c2cn(-c3ccccc3)nc2-c2ccc(F)cc2)n1-c1ccccc1 | -11.7% (inactive)
30 | CC(=O)Nc1cccc(NC(=O)c2ccc3c(c2)CCN3S(C)(=O)=O)c1 | -5.53% (inactive)
31 | CCOC(=O)N1CCC(N2Cc3cccc(C(=O)Nc4c(C)cccc4CC)c3C2=O)CC1 | 22% (inactive)
32 | COc1ccc(CN2CCCC(C(=O)c3ccc(Cl)cc3)C2)cc1Cn1cncn1 (stereo unspecified) | 67.8% (active)
33 | COc1cccc(Cn2cc(/C=N/NC(=O)c3cc(O)cc(O)c3)c3ccccc32)c1 | -8.85% (inactive)
34 | Oc1c(CN2CCN(c3ccc(F)cc3)CC2)cc(Cl)c2cccnc12 | 59.9% (active)
35 | CCc1ccc(N2CC(C(=O)Nc3ccc(S(=O)(=O)Nc4nccs4)cc3)CC2=O)cc1 (stereo unspecified) | -8.72% (inactive)
36 | Cc1c(-c2ccccc2)nc(N)c(C#N)c1-c1cccs1 | 0.738% (inactive)
37 | CC1CCN(C(=O)c2cccc(S(=O)(=O)N3CCCc4ccccc43)c2)CC1 | 12.1% (inactive)
38 | CC(C)CCN1CCN(Cc2cn[nH]c2C2CCCCC2)CC1CCO (stereo unspecified) | 24.3% (inactive)
39 | FC(F)(F)c1ccc2c3n(nc2c1)CCN=C3c1ccc(Cl)cc1 | 1.67% (inactive)
40 | COc1cc2nc(Cl)nc(NCCO)c2cc1OC | -12.7% (inactive)
41 | O=[N+]([O-])c1ccccc1OCCCCN1CCCCC1 | 1.28% (inactive)
42 | CCc1c(C)nc(SCC(=O)NC2CCCC2)[nH]c1=O | -9.04% (inactive)
43 | CCOc1ccc(CCNC(=O)C(CC)n2nc(C)n3c(cc4sccc43)c2=O)cc1OCC (stereo unspecified) | 59.3% (active)
44 | Oc1ccc2ccccc2c1N=Nc1nccs1 | 71.1% (active)
45 | O=C(c1ccc2nc(N3CCOCC3)sc2c1)N1CCN(c2ccc(Cl)cc2)CC1 | 2.47% (inactive)
46 | O=C(Nc1ccc(-c2csc(Nc3cccc(C(F)(F)F)c3)n2)cc1)c1cccc(C(F)(F)F)c1 | 58.5% (active)
47 | CCOC(=O)N1CCN(C(c2cccnc2)c2ccc3cccnc3c2O)CC1 (stereo unspecified) | 30.1% (inactive)
48 | Cc1ccc(-c2c(C)n([O-])c3c([n+]2=O)CCC3)cc1 | -4.48% (inactive)

Row | Structure (SMILES) | inhibition
49 | COc1ccc(NS(=O)(=O)c2cc(NC(=O)C3CCCCC3)ccc2N2CCOCC2)cc1 | 8.84% (inactive)
50 | O=C(Cc1ccc(S(=O)(=O)N2CCOCC2)s1)N1CCN(c2ccc(C(F)(F)F)cc2[N+](=O)[O-])CC1 | 31% (inactive)
51 | Cc1cccc([C@@H]2[C@@H]3C(=O)N(Cc4ccccc4)C(=O)[C@@H]3[C@]3(Cc4ccc(Cl)cc4)C(=O)N(c4cccc(Cl)c4)C(=O)N23)c1 | -3.42% (inactive)
52 | COc1ccc(NC(=O)CCNC(=O)Cn2cnc3sc4c(c3c2=O)CCCC4)cc1OC | -2.4% (inactive)
53 | NS(=O)(=O)c1cccc(NC(=O)CN2CCCc3ccccc32)c1 | -16.2% (inactive)
54 | COc1ccc(C(O)(C2CCCCC2)C(CN2CCCC2)c2ccccc2)cc1 (stereo unspecified) | 2.61% (inactive)
55 | O=C(CSc1nc2[nH]ncc2c(=O)[nH]1)Nc1ccc(F)cc1 | -0.401% (inactive)
56 | Cc1cc(Nc2cc(N3CCN(C)CC3)nc(Sc3ccc(NC(=O)C4CC4)cc3)n2)n[nH]1 | 26.9% (inactive)
57 | Cc1cc(-c2ccccc2)n2nc(C)c(-c3ccccc3)c2n1 | 32.1% (inactive)
58 | COc1ccc(C(=O)Cc2cnn(-c3ccccc3)c2)c(O)c1 | 33.1% (inactive)
59 | COc1cnn(-c2ccc([N+](=O)[O-])cc2)c(=O)c1Cl | 7.92% (inactive)
60 | COc1cccc(OC)c1C(=O)Nc1sc2c(c1C(N)=O)CCCC2 | 9.96% (inactive)
61 | Cc1ccc(-c2nn(-c3ccccc3)cc2C(=O)NCCCN2CCCC2=O)cc1 | -2.8% (inactive)
62 | CSCCC(NC(=O)c1ccco1)C(=O)Nc1cc(C)ccn1 (stereo unspecified) | -2.39% (inactive)
63 | CC(C)(C)NC(=O)Cn1cnc2cc([N+](=O)[O-])ccc2c1=O | 33.5% (inactive)
64 | Cc1ccc(OCCNC(=O)CNC(=O)c2ccc(C)c(C)c2)cc1 | -2.75% (inactive)
65 | Cc1c(NC(=O)CSc2cccc3cccnc23)c(=O)n(-c2ccccc2)n1C | 67.7% (active)
66 | CN1CCN(c2ccc(S(=O)(=O)N3CCOCC3)cc2NC(=O)CCc2ccccc2)CC1 | 54.9% (active)
67 | COc1ccc2oc(=O)cc(-c3cc4ccccc4o3)c2c1 | 0.932% (inactive)
68 | CCN(CC)CCN(C(=O)c1ccc(S(=O)(=O)N2CCOCC2)cc1)c1nc2cc3c(cc2s1)OCCO3 | 50.5% (inactive)
69 | Cc1ccc(S(=O)(=O)N2CCN(C(=O)c3ccccc3-c3nc4ccccc4s3)CC2)c(C)c1 | -3.66% (inactive)
70 | Cc1ccc(-c2c[n+](CC(=O)Nc3ccccc3)c3n2CCC3)cc1 | -0.923% (inactive)
71 | C=CCOc1cccc(C2C(C(=O)c3ccc(C)o3)=C(O)C(=O)N2c2nnc(C)s2)c1 (stereo unspecified) | 5.31% (inactive)
72 | COCCCNC(=S)N(CCN(C)C)Cc1cc2cc3c(cc2[nH]c1=O)OCCO3 | -7.66% (inactive)

Row | Structure (SMILES) | inhibition
73 | CCN1C(=O)[C@H]2[C@@H](c3ccc(-c4ccc(F)cc4)cc3)N[C@@](Cc3ccccc3)(C(=O)OC)[C@H]2C1=O | 41.5% (inactive)
74 | N#C/C(=C\c1ccccc1C(F)(F)F)C(=O)Nc1ccccc1F | -1.24% (inactive)
75 | CCc1ccc(S(=O)(=O)N/N=C\c2ccc([N+](=O)[O-])o2)cc1 | 19% (inactive)
76 | CC(NC(=O)c1cc2cc(Cl)ccc2oc1=N)c1ccccc1 (stereo unspecified) | -3.32% (inactive)
77 | O=S(=O)(NC1CCCCC1N1CCN(c2ccccc2F)CC1)c1ccccc1 (stereo unspecified) | 20.8% (inactive)
78 | OC(COCCC12CC3CC(CC(C3)C1)C2)CN1CCCCC1 (stereo unspecified) | 62% (active)
79 | CN(C)CCOc1ccc(Cl)cc1C(C)(C)C | 57.6% (active)
80 | COc1ccccc1OCCNC(=O)CCNC(=O)c1ccccc1Cl | -10.4% (inactive)
81 | Oc1ccc(N=Nc2nccs2)c(O)c1 | 47.7% (inactive)
82 | Cc1cc(=O)oc2cc(OCCC[n+]3ccccc3)ccc12 | 1.14% (inactive)
83 | O=C(NC1CCCCC1)C1CC(=O)N(CCc2ccccc2)C1 (stereo unspecified) | -16.2% (inactive)
84 | Cc1cccc(/C=N/NC(=O)CNc2cccc3ccccc23)n1 | -0.344% (inactive)
85 | O=C(CCNC(=O)c1ccc(Br)cc1)Nc1cccc(S(=O)(=O)N2CCCCC2)c1 | 3.39% (inactive)
86 | CN1C2CCC1CC(NC(=O)c1ccc([N+](=O)[O-])cc1)C2 (stereo unspecified) | 8.42% (inactive)
87 | Oc1c(C(c2ccccn2)N2CCOCC2)ccc2cccnc12 (stereo unspecified) | 10.2% (inactive)
88 | O=C1C(=O)N(CC2COc3ccccc3O2)c2ccccc21 (stereo unspecified) | -17% (inactive)
89 | CN(C)CCCNC(=O)/C=C/c1ccc(OCc2c(F)cccc2Cl)cc1 | 55.5% (active)
90 | COc1ccc(OC)c(NC(=O)c2ccc3c(c2)C(=O)N(c2ccc(OC(C)=O)cc2)C3=O)c1 | -18% (inactive)
91 | COc1ccc2[nH]c(C)c(CCN(Cc3cccs3)C(=S)Nc3ccccc3OC)c2c1 | 60% (active)
92 | CN(CC(=O)Nc1ccc(S(=O)(=O)N2CCCC2)cc1)Cc1ccc(Cl)c(Cl)c1 | 55.8% (active)
93 | COc1ccc(CC(=O)Nc2ccc3c(c2)CCC3)cc1S(=O)(=O)N1CCOCC1 | -10.7% (inactive)
94 | Cc1occc1C(=O)NNC(=S)NCC(C)C | -18.5% (inactive)
95 | CCCc1nc(NCc2ccc3c(c2)OCO3)c2nnn(Cc3ccccc3Cl)c2n1 | 11.9% (inactive)
96 | CCN1CCN(c2ccc(S(=O)(=O)N3CCCCC3)cc2NC(=O)c2cccc(NC(C)=O)c2)CC1 | 0.05% (inactive)
